The source of these data is ChEMBL document CHEMBL4513216, “Probing the Open Global Health Chemical Diversity Library for Multistage-Active Starting Points for Next-Generation Antimalarials” (ACS Infect Dis, 2020).

SMILES strings stand for the structures.

The data set can be described thus: Toxicity liver stage against HepG2, at 10uM. The arrangement: test concentration 10 uM, cell line HepG2-A16-CD81EGFP. It counts as cell-based. The conditions noted are these: human, HepG2-A16-CD81EGFP cells; read-out: INHIBITION
The method, boiled down:
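Uninfected HepG2-A16-CD81EGFP cells, 3 × 10^3 per well, 1536-well, plated on prespotted compound at 10 μM final, parasite-free screening media added to match infected plates; puromycin 10 μM positive, DMSO 0.5% negative; run in parallel with 48 h PbLuc assay at 37 °C, 5% CO2; viability by CellTiter-Glo luminescence, normalized to controls.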
For the molecule `O=C(NC[C@H]1OC[C@@H](NC2CCC(F)(F)CC2)[C@@H]1O)C1CC1`, the cytotoxicity at 10 µM was -1.39%.

In the case of `Fc1ccc(-c2noc([C@@H]3Cc4nc[nH]c4CN3)n2)cc1`, the cytotoxicity at 10 µM is -5.9%. The figure for `Cn1c(C(=O)N2CC[C@@]3(O)CCCC[C@H]3C2)cc2ccccc21` is -46.8%. To `Cc1n[nH]c2c1C(c1ccc3c(c1)OCCO3)SCC(=O)N2` (stereo unspecified) belongs -0.37%; to `Cc1cccc(-n2ncc3c(=O)n(CCN4CCCCC4)cnc32)c1C`, -6.57%; to `Cc1cc(CN2C[C@@H]3CN(Cc4ccsc4)CCO[C@@H]3C2)no1`, -139%. To `COc1cc(CO)c(OC)c2c1OCO2` belongs -2.93%; to `CC(C)c1nnc2ccc(N3CCC(C(=O)O)CC3)nn12`, -1.92%. Regarding `COc1ccc(NC(=O)N2CCCC2c2ccco2)cc1OC` (stereo unspecified), the cytotoxicity at 10 µM is -7.07%. The figure for `CCc1ncnc2c1CCN(C(=O)N1CCCC1)CC2` is 5.46%; for `Cc1nc([C@@H]2C[C@@H]3CCN(C(=O)c4ccnnc4)C[C@H]3O2)sc1C` it is 2.68%; for `COc1ccc2c(c1)C1(CCN(Cc3ccncc3)CC1)N(C)CC2` it is -14.2%. To `CCCn1nccc1C(=O)Nc1nc(C)c(C)s1` belongs -6.19%; to `Cc1ccc(CNC(=O)c2cc(NC(=O)C3CC3)n(C)n2)o1`, 4.82%. To `CCn1ccc(NC(=O)c2cc(C)on2)n1` belongs -2.23%. Consider `CCn1nc(C)c2nc(C(C)C)nc(NCCCO)c21`, for which the cytotoxicity at 10 µM was 6.48%. The figure for `Cc1nn(CC(C)C)cc1S(=O)(=O)N(C)Cc1nonc1C` is 11.3%. The figure for `COCc1ccc(OC)c(CNC2CCCNC2=O)c1` (stereo unspecified) is 3.66%; for `O=C(O)[C@@H]1CCN(C(=O)Cc2ccccn2)[C@@H]1c1ccc(F)cc1` it is 4.22%. The figure for `O[C@H]1CN(Cc2c[nH]nc2-c2ccccc2)CC[C@@]12CCCO2` is 10.3%; for `CN(C)S(=O)(=O)N1CCC(c2ccncn2)CC1` it is -20.5%. For `O=C(O)c1ccccc1CN1CCC(c2ccnc3ccnn23)CC1`, the cytotoxicity at 10 µM was -37.8%. The figure for `CC(C)c1cc(O)nc(C2CCCN2C(=O)C2CC2)n1` (stereo unspecified) is -25.1%. `Cc1c(C2CCCN(C(=O)c3ccn(C)n3)C2)n2c(nc1=O)CCC2` (stereo unspecified): the cytotoxicity at 10 µM was 0.862%.

As for `CC(=O)Nc1nc(C2CCN(C(=O)c3ccncc3)CC2)cs1`, the cytotoxicity at 10 µM is -9.44%. The figure for `CCCS(=O)(=O)NC(=O)c1ccc(-n2nc(C)cc2C)cc1` is 1.36%; for `COc1ccc(Cl)cc1CN1CC(n2cccn2)C1` it is -1.73%. In the case of `O=C(NC1=NCCS1)C1CSCN1C(=O)C1CCCC1` (stereo unspecified), the cytotoxicity at 10 µM came out at 6.8%.

`CC(C)Cc1nc(CN2CCC(N3CCN(C)C3=O)CC2)no1`: the cytotoxicity at 10 µM turned out to be 14%. To `CNS(=O)(=O)CC1CCCN1c1ccccn1` (stereo unspecified) belongs 2.83%.

For the molecule `CN(C)c1ccc(C(=O)Nc2cnn(Cc3ccccn3)c2)cc1`, the cytotoxicity at 10 µM was -8.36%. To `COc1ccc(Cl)cc1CCNC(=O)NCc1cnn(C)c1C` belongs 3.87%; to `O=C(CNC(=O)c1cc(Cl)ccn1)Nc1nccs1`, -1.87%; to `CCc1nccn1CC1CCCN1S(=O)(=O)N1CCCOCC1` (stereo unspecified), -11.5%. Consider `CCC(CC)NC(=O)c1nc2n(n1)-c1ccccc1S(=O)(=O)N2`, for which the cytotoxicity at 10 µM stood at 8.3%. Turning to `Clc1cccnc1N1CCC(NCc2cccc3cn[nH]c23)C1` (stereo unspecified), the cytotoxicity at 10 µM is 13.7%. The figure for `O=C(Nc1cnn(Cc2ccc(Cl)cc2)c1)N[C@@H]1C=C[C@H](CO)C1` is -2.96%; for `CCc1nnc(SC2CCCN(c3cccc(F)c3)C2=O)n1C` (stereo unspecified) it is 7.17%. To `CC(C)(C)OC(=O)NCC1CCCCN1Cc1ccccn1` (stereo unspecified) belongs -3.59%.

With `Cc1cc(CN2CCN(C(=O)CCc3cccs3)CC2)on1`, the cytotoxicity at 10 µM is -5%. The figure for `Cc1nc(C)n(CC2CCCCN2Cc2nnc(-c3ccco3)o2)n1` (stereo unspecified) is -10.2%; for `COCc1ccccc1NC(=O)NCc1ccc(OCC2CC2)nc1` it is 3.88%; for `Cn1ccc2c(C(=O)N3CCN(C(=O)C4CCCC4)CC3)cccc21` it is -0.53%. The figure for `CC(C)(C(=O)NCC(=O)NCc1ccccc1)c1ccccc1F` is 4.63%; for `O=C(NC1CCCN(c2ccccc2F)C1)c1ccon1` (stereo unspecified) it is -6.43%. The figure for `CC(NS(=O)(=O)CCc1ccccn1)c1ccccc1Br` (stereo unspecified) is -4.74%; for `O=C1CN(C(=O)C2CCOCC2)CCN1Cc1ccc(Cl)cc1` it is -146%. For `CCc1nnc2n1CCN(C(=O)C(OC)c1ccccc1)C2` (stereo unspecified), the cytotoxicity at 10 µM stood at 3.65%.

`COCCN(Cc1ccccc1)Cc1nc(-c2ccsc2)no1`: the cytotoxicity at 10 µM stood at 5.6%. To `CCNC(=O)CN(Cc1ccoc1)C1CCCCC1` belongs 7.59%; to `O=C(Nc1ccccc1Cn1cccn1)N1CCCC(N2CCCC2)C1` (stereo unspecified), 5.6%; to `CCOCCN1CCN(CC(O)c2ccc(OC)cc2)CC1` (stereo unspecified), -2.28%. Take `COc1c(C)cnc(CN2CCCC2c2noc(C)n2)c1C` (stereo unspecified): the cytotoxicity at 10 µM was -3.75%. To `Cc1nsc(NCc2ccc(S(=O)(=O)N(C)C(C)C)cc2)n1` belongs 16.2%; to `CCN(CC1CCCO1)S(=O)(=O)N1CCCCCC1` (stereo unspecified), -1%; to `CC(O)CC(C)(C)CNC(=O)NCc1cccc(-n2cncn2)c1` (stereo unspecified), -4.79%. To `CS(=O)(=O)NCCNC(=O)C1(c2cccc(Cl)c2)CC1` belongs 5.63%. As for `CC(=O)N1CCO[C@@H]2CN(S(=O)(=O)c3ccc(C)cc3)CC[C@@H]2C1`, the cytotoxicity at 10 µM stood at 8.28%. The figure for `CNC(=O)[C@H]1C[C@@H]2CCN(Cc3ccc4c(c3)OCO4)C[C@@H]2O1` is 5.79%. To `Cc1cn2c(=O)c(-c3ccnc(NC4CCOCC4)n3)cnc2s1` belongs -5.5%; to `COCCNS(=O)(=O)c1cccc2c1CN(C(=O)c1ccoc1)CC2`, -3.88%; to `COc1ccc(OCc2cc(C(=O)N3CCCCO3)n[nH]2)c(Cl)c1`, 8.15%. The figure for `Cc1cncc(C(=O)N2CCNCC2C(=O)NCc2ccncc2)c1` (stereo unspecified) is -4%; for `O=C(Nc1cnc2n1CCCC2)c1cccc(OCC(F)(F)F)c1` it is -0.651%.

With `CC(C)=CCN1CCN(S(=O)(=O)c2cn(C)cn2)[C@H]2CS(=O)(=O)C[C@H]21`, the cytotoxicity at 10 µM turned out to be 0.634%. To `O=C(c1ccc(O)cn1)N1CCOC(Cc2cccc(C(F)(F)F)c2)C1` (stereo unspecified) belongs 5.08%; to `Cc1nc(CC(=O)N2CCC3(CC2)CC(=O)N(CC2CCCO2)C3)cs1` (stereo unspecified), -7.85%; to `CNc1ncc(CN(C)c2nc(C)c3ccc(S(C)(=O)=O)cc3n2)cn1`, -3.66%. To `COc1cc(C)c(C2CC(=O)NCc3nc4sccn4c32)cc1C` (stereo unspecified) belongs -2.19%; to `Oc1ccc(-c2c(-c3ccccc3)ncn2C[C@H]2CCCN2)cc1`, 17.5%.

`Cc1cc(C)n(CC(C)Nc2nc(C)nc3c2CCNC3)n1` (stereo unspecified): the cytotoxicity at 10 µM is 2.51%. Regarding `Cc1nc(C(C)C)cc(N2CCC3(CCC(=O)N(CC4CC4)C3)CC2)n1`, the cytotoxicity at 10 µM was -2.99%. To `CC(C)Cc1cc(C(=O)NCC(c2ccc(F)cc2)N(C)C)n(C)n1` (stereo unspecified) belongs -3.97%. `COc1cccn(CC(=O)N2CCC3(CCNCC3)C2)c1=O`: the cytotoxicity at 10 µM was -11.4%. The figure for `COc1nccc(N2CC[C@H](CO)[C@@H](O)C2)c1C#N` is -141%; for `COc1ccc2c(c1)OCC(C(=O)NCc1ncc3c(n1)CCC3)C2` (stereo unspecified) it is 2.15%.

Turning to `Cc1nccc(CNC(=O)CCc2c(C)nc3cc(O)nn3c2C)n1`, the cytotoxicity at 10 µM is -1.56%. `Cc1ccc(CC(=O)N2CCCC(n3ccnc3C(C)C)C2)cn1` (stereo unspecified): the cytotoxicity at 10 µM was -5.11%.

Turning to `CN(Cc1ccsc1)C(=O)c1cc2c([nH]c1=O)CCC2`, the cytotoxicity at 10 µM was -12.4%. To `CCc1nc(C2CCCN2C(=O)CCc2nc(C3CC3)no2)no1` (stereo unspecified) belongs -2.66%; to `CN(C)c1cc(C(=O)N2CCN(c3cc(C#N)ccn3)CC2)ccn1`, -9.27%.

For the molecule `CN(Cc1ccccc1)C(=O)CN1CCOC(Cn2cncn2)C1` (stereo unspecified), the cytotoxicity at 10 µM is -3.66%. To `Cc1cnc(CN(C)C2CCN(CCCc3ccccc3)C2)o1` (stereo unspecified) belongs -4.02%; to `Cc1noc(C)c1CN(C)C(=O)c1ccc(C(F)(F)F)nc1`, -10%; to `Cc1nc(C2CCCN2CC(=O)Nc2cc(C(C)(C)C)nn2C)no1` (stereo unspecified), -10.9%. To `CC(C)(C)C(=O)NCCc1ccn(-c2ccccc2)n1` belongs 1.76%; to `Cn1cncc1CN1CCc2nc3sccc3c(=O)n2CC1`, -3.75%; to `O=C(C1=CCCC1)N1CCC[C@]2(C[C@@H](OCc3ccncc3)CO2)C1`, -6.5%.

For the molecule `Fc1cccc(N2CCCC3(CN(Cc4ccccn4)CCO3)C2)c1` (stereo unspecified), the cytotoxicity at 10 µM was 2.29%. To `Cn1cc(CN2CCCC23CCN(C(=O)c2ccccc2)CC3)cn1` belongs 0.613%; to `O=C1CCCN1Cc1nnc2n1CCCN(Cc1ccco1)C2`, 3.24%. The figure for `CC1c2ncc(Cn3cccn3)n2CCN1Cc1cccnc1` (stereo unspecified) is 6.49%; for `Cc1ccc(C(=O)N2CCC3(CC2)COC(COc2ccccn2)C3)o1` (stereo unspecified) it is -0.954%; for `Cc1occc1C(=O)N1CCC[C@]2(C[C@@H](OCc3ccncc3)CO2)C1` it is -6.25%. The figure for `COC(=O)Cn1c(=O)[nH]c2cn(-c3cccc(C)c3)c(=O)n21` is 5.42%; for `Cn1cccc1C(=O)N1C[C@@H]2CC[C@H]1CN(Cc1cscn1)C2` it is 2.9%.
